From ChEMBL document CHEMBL2380292, “Discovery of SAR184841, a potent and long-lasting inhibitor of 11β-hydroxysteroid dehydrogenase type 1, active in a physiopathological animal model of T2D” (Bioorg Med Chem Lett, 2013)

Experiments:
[1] = test system: Mus musculus; test: Antidiabetic activity in diet induced obese C57Bl/6J mouse assessed as plasma insulin level at 10 mg/kg, po qd administered for 4 weeks (reference value: 3.6 +/- 0.2 ng/mL); type: functional
[2] = test system: Mus musculus; test: Antidiabetic activity in diet induced obese C57Bl/6J mouse assessed as plasma glucose level at 1 mg/kg, po qd administered for 4 weeks (reference value: 297 +/- 15 mg/dL); type: functional
[3] = test system: Mus musculus; test: Inhibition of 11beta-HSD1 in mouse adipose tissue at 3 mg/kg, po after 24 hrs; type: functional
Method in brief: (§1)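 Pharmacodynamic study in mice: single oral 3 mg/kg dose, with liver and fat 11β-HSD1 activity followed over 24 h post-dosing.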

[4] = test system: Mus musculus; test: Inhibition of 11beta-HSD1 in mouse liver at 3 mg/kg, po after 7 hrs; type: functional; method in brief: as §1
[5] = Permeability across human Caco2 cells; type: ADME, cell-based; details: Caco-2, read-out: permeability
Method in brief: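 Permeability was measured with the compound alone and in the presence of the P-gp inhibitor elacridar, and expressed in 10^-7 cm/s.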

[6] = Plasma clearance in rat at 3 mg/kg, iv and 10 mg/kg, po; type: ADME, organism-based
[7] = AUC (0 to infinity) in rat plasma at 10 mg/kg, po; type: ADME, organism-based; set-up: time infinity, dose 10 mg/kg, route oral
[8] = species on record: Xenopus laevis; test: Toxicity in Xenopus laevis by teratogenicity assay; type: organism-based; details: in vivo
[9] = test system: Hepatocyte; test: Intrinsic clearance in human hepatocytes assessed per 10^-6 cells; type: ADME, cell-based
[10] = Solubility of the compound in aqueous buffer up to pH 4.5; type: physicochemical
[11] = test system: Mus musculus; test: Ex vivo inhibition of 11beta-HSD1 in C57Bl/6J mouse liver at 30 mg/kg, po after 16 hrs; type: functional
Method in brief: (§2)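 Mice given a single oral dose as a suspension in Tween 80/0.6% methylcellulose (0.5/99.5, v/v) at 10 mL/kg. At 2 h or 16 h post-dose, animals were killed by cervical dislocation and 50 mg liver and 200 mg subcutaneous fat were taken for 11β-HSD1 activity. Reactions were stopped with HCl 1 N/methanol (1/1). 3H-cortisone and 3H-cortisol were quantified by HPLC with flow scintillation detection.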

[12] = target: Cytochrome P450 3A4 (Homo sapiens, UniProt P08684); test: Inhibition of CYP3A4 (unknown origin); type: ADME
[13] = test system: Liver microsomes; test: Metabolic stability in human liver microsomes; type: ADME, Microsome
[14] = target: 11-beta-hydroxysteroid dehydrogenase 1 (Rattus norvegicus, UniProt P16232); test: Inhibition of rat 11beta-HSD1
[15] = Induction of cytochrome P450 (unknown origin); type: ADME; details: human
[16] = test system: Mus musculus; test: Ex vivo inhibition of 11beta-HSD1 in C57Bl/6J mouse subcutaneous fat at 3 mg/kg, po after 16 hrs; type: functional; method in brief: as §2
[17] = Plasma concentration in C57Bl/6J mouse at 10 mg/kg, po 22 hrs post last dose; type: ADME, organism-based; set-up: dose 10 mg/kg, route oral
Method in brief: (§3)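 C57Bl/6J mice, 20 weeks old, kept on a high-fat/high-fructose diet (diet-induced obese), were dosed orally once daily for 4 weeks at 1, 3 or 10 mg/kg/day in methylcellulose-Tween 80 vehicle. Lean and obese vehicle-treated controls were included, with n = 9–10 per group. Food intake and body weight were followed. Plasma drug levels were taken at study end, about 22 h after the last dose.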

[18] = Plasma concentration in C57Bl/6J mouse at 3 mg/kg, po 22 hrs post last dose; type: ADME, organism-based; set-up: dose 3 mg/kg, route oral; method in brief: as §3
[19] = test system: Mus musculus; test: Toxicity in C57Bl/6J mouse assessed as change in body weight at 1 to 10 mg/kg, po; type: organism-based; set-up: dose 1-10 mg/kg, route oral; details: in vivo; method in brief: as §3
[20] = test system: Mus musculus; test: Toxicity in C57Bl/6J mouse assessed as effect on food intake at 1 to 10 mg/kg, po; type: organism-based; set-up: dose 1-10 mg/kg, route oral; details: in vivo; method in brief: as §3
[21] = test system: Mus musculus; test: Antidiabetic activity in diet induced obese C57Bl/6J mouse assessed as increase of glucose tolerance at 10 mg/kg, po after 3 weeks by oral glucose tolerance test; type: functional
[22] = test system: Mus musculus; test: Antidiabetic activity in diet induced obese C57Bl/6J mouse assessed as plasma triglyceride level at 1 mg/kg, po qd administered for 4 weeks (reference value: 36.2 +/- 2.1 […]); type: functional
[23] = in vivo; details: rat, brain, po, 10 mg/kg
[24] = in vivo; details: rat, liver, po, 10 mg/kg

Chain of 11-beta-hydroxysteroid dehydrogenase 1 (P16232 whole entry): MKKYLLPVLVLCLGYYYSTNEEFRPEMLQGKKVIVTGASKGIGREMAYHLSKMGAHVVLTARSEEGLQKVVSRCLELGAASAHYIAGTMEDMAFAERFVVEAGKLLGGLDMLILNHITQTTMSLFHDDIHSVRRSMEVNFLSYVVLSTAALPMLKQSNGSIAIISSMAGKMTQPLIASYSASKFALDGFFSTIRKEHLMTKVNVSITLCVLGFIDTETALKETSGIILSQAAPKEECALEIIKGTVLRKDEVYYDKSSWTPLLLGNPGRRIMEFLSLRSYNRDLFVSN
Chain of Cytochrome P450 3A4 (P08684 whole entry): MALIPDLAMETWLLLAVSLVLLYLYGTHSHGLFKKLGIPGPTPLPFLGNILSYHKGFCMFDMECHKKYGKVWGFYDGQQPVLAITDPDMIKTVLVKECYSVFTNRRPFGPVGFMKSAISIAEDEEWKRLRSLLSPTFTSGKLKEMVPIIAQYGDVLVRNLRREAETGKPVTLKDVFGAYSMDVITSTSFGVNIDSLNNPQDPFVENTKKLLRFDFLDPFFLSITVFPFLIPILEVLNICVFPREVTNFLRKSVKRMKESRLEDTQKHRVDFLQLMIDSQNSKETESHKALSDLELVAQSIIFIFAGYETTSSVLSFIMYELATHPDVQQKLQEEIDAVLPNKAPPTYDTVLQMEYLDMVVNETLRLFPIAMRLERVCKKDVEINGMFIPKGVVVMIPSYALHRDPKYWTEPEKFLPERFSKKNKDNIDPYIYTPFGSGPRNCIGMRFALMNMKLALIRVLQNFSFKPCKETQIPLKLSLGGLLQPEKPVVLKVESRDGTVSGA

Papp [5]: 0.3 ×10⁻⁶ cm/s
clearance [6]: 86.7 mL/min/kg
AUC(0-inf) [7]: 580 ng·h/mL
CLH [9]: 0.035 mL/h
solubility [10]: > 2000 µg/mL
IC50 [12]: > 50000 nM
Stability [13]: 2%
IC50 [14]: 7 nM
Activity [15]: Not Active
concentration at 22 h [17]: 2.6 nM
concentration at 22 h [18]: 3.8 nM
Kp [23]: 0.14
Kp [24]: 224
Structure (SMILES): CC(C)(C)N1CCN(c2ccc(N3CCN(C(=O)N[C@H]4C5CC6CC4C[C@](C(N)=O)(C6)C5)c4ccccc43)nc2)CC1
Activity [1]: 1.9 ng/mL
Activity [2]: 263 mg/dL
inhibition in vivo at 3 mg/kg [3]: 40%
inhibition in vivo at 3 mg/kg [4]: > 90%
Activity [8]: Non-toxic
inhibition in vivo at 30 mg/kg [11]: 72%
inhibition in vivo at 3 mg/kg [16]: > 50%
Activity [19]: Non-toxic
Activity [20]: Non-toxic
Activity [21]: -23%
Activity [22]: 33.8 mg/mL
